Results taken from ChEMBL document CHEMBL3352548, “Small-molecule suppression of β-lactam resistance in multidrug-resistant gram-negative pathogens” (J Med Chem, 2014).

Legend:
Acinetobacter baumannii [1] = assay: Antibacterial activity against Acinetobacter baumannii ATCC BAA-1605 assessed as complete inhibition of bacterial growth after 16 hrs by microdilution method; type: functional; conditions: ATCC BAA-1605, 16 h
Procedure, shortened: (§1)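 MIC of each compound alone was determined first. Antibiotic MICs (imipenem or meropenem for A. baumannii; ceftazidime or meropenem for P. aeruginosa) were then measured with compound at fixed sub-MIC concentrations. Fold reduction is MIC without compound divided by MIC with compound.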

Acinetobacter baumannii [2] = assay: Antibacterial activity against Acinetobacter baumannii ATCC BAA-1605 assessed as fold reduction in meropenem MIC at 15 uM after 16 hrs by microdilution method; type: functional; procedure, shortened: as §1
Pseudomonas aeruginosa [3] = assay: Antibacterial activity against Pseudomonas aeruginosa PA53 assessed as complete inhibition of bacterial growth after 16 hrs by microdilution method; type: functional; conditions: PA53, 16 h; procedure, shortened: as §1
Pseudomonas aeruginosa [4] = assay: Antibacterial activity against Pseudomonas aeruginosa PA53 assessed as fold reduction in meropenem MIC at 60 uM after 16 hrs by microdilution method; type: functional; procedure, shortened: as §1
Pseudomonas aeruginosa [5] = assay: Antibacterial activity against Pseudomonas aeruginosa PA53 assessed as fold reduction in ceftazidime MIC at 60 uM after 16 hrs by microdilution method; type: functional; procedure, shortened: as §1
Acinetobacter baumannii [6] = assay: Antibacterial activity against Acinetobacter baumannii ATCC BAA-1605 assessed as fold reduction in imipenem MIC at 15 uM after 16 hrs by microdilution method; type: functional; procedure, shortened: as §1
Acinetobacter baumannii [7] = assay: Antibacterial activity against Acinetobacter baumannii ATCC BAA-1605 assessed as reduction in CFU at 15 uM after 6 hrs by time kill assay in presence of 4 ug/ml meropenem; type: functional
Procedure, shortened: (§2)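 Time-kill: cultures were grown at 37 °C with shaking with compound (15 μM for BAA-1605, 60 μM for PA53), meropenem (1–32 μg/mL for BAA-1605, 1–64 μg/mL for PA53), or both. Samples taken at 2, 4, 6, 8 and 24 h were serially diluted in CAMHB, plated on nutrient agar, incubated overnight at 37 °C, and colonies counted.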

Acinetobacter baumannii [8] = assay: Antibacterial activity against Acinetobacter baumannii ATCC BAA-1605 assessed as reduction in CFU at 15 uM after 6 hrs by time kill assay in presence of 1 ug/ml meropenem; type: functional; procedure, shortened: as §2
Acinetobacter baumannii [9] = assay: Antibacterial activity against Acinetobacter baumannii ATCC BAA-1605 assessed as reduction in CFU at 15 uM after 6 hrs by time kill assay; type: functional; procedure, shortened: as §2
Pseudomonas aeruginosa [10] = assay: Antibacterial activity against Pseudomonas aeruginosa PA53 assessed as reduction in CFU at 60 uM after 6 hrs by time kill assay in presence of 4 ug/ml meropenem; type: functional; procedure, shortened: as §2
Pseudomonas aeruginosa [11] = assay: Antibacterial activity against Pseudomonas aeruginosa PA53 assessed as reduction in CFU at 60 uM after 6 hrs by time kill assay in presence of 1 ug/ml meropenem; type: functional; procedure, shortened: as §2
Pseudomonas aeruginosa [12] = assay: Antibacterial activity against Pseudomonas aeruginosa PA53 assessed as reduction in CFU at 60 uM after 6 hrs by time kill assay; type: functional; procedure, shortened: as §2
Acinetobacter baumannii [13] = assay: Antibacterial activity against Acinetobacter baumannii ATCC BAA-1605 assessed as cell death at 15 uM after 16 hrs by checkerboard assay in presence of meropenem; type: functional
Procedure, shortened: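 Checkerboard in CAMHB with BAA-1605 at 5 × 10^5 CFU/mL. Compound and meropenem were each serially two-fold diluted along perpendicular axes, with one […] row and column giving each agent's MIC alone. ΣFIC = (combination MIC/MIC alone) for compound plus the same for antibiotic. ≤0.5 was taken as synergy, 0.5–2 as indifference, ≥2 as antagonism.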

Acinetobacter baumannii [14] = assay: Antibacterial activity against Acinetobacter baumannii ATCC BAA-1605 assessed as cell death at 15 uM after 16 hrs by checkerboard assay in presence of 10% bovine plasma; type: functional; conditions: ATCC BAA-1605, Plasma
Procedure, shortened: (§3)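 A. baumannii BAA-1605 MIC of compound alone, measured in cation-adjusted Mueller–Hinton broth (CAMHB) supplemented with 10% or 50% bovine plasma.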

Acinetobacter baumannii [15] = assay: Antibacterial activity against Acinetobacter baumannii ATCC BAA-1605 assessed as cell death at 15 uM after 16 hrs by checkerboard assay in presence of 50% bovine plasma; type: functional; conditions: ATCC BAA-1605, Plasma; procedure, shortened: as §3
[16] = Hemolytic activity in sheep red blood cells up to 400 uM by UV spectrophotometry; type: ADME, cell-based, Ovis aries; conditions: erythrocyte
Procedure, shortened: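 Mechanically defibrinated sheep blood cells were washed three times by centrifugation in PBS and diluted 10-fold. Compound in PBS was added and samples shaken at 200 rpm for 1 h at 37 °C. Supernatant was diluted 40-fold in water and read at 540 nm. PBS served as zero-lysis control and 1% Triton X as 100% lysis control.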

[17] = Cytotoxicity against human HaCaT cells after 12 to 18 hrs by MTT assay; type: cell-based; conditions: read-out: TCID50
Procedure, shortened: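 HaCaT keratinocytes were grown in 10% FBS–DMEM with penicillin/streptomycin, seeded at 8 × 10^4 cells/mL and grown overnight to 90% confluence. Serial dilutions (2.5 mM to 1.22 μM, duplicate) were applied overnight. MTT was added for 4 h in the dark, then SDS/HCl solubilizer for 12–18 h. Absorbance was read at 550 nm against a 670 nm reference.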

Acinetobacter baumannii [18] = assay: Antibacterial activity against Acinetobacter baumannii ATCC BAA-1605 assessed as meropenem MIC at 15 uM after 6 hrs in presence of 10% bovine plasma by time kill assay (Rvb meropenem MIC in absence of plasma= 32 ug/ml); type: functional; conditions: ATCC BAA-1605, 6 h
Procedure, shortened: (§4)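 Meropenem MIC against A. baumannii BAA-1605 in CAMHB containing 10% bovine plasma, with compound held at fixed 15, 20, 25 or 30 μM. Parallel runs were done in CAMHB without plasma.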

Acinetobacter baumannii [19] = assay: Antibacterial activity against Acinetobacter baumannii ATCC BAA-1605 assessed as meropenem MIC at 20 uM after 6 hrs in presence of 10% bovine plasma by time kill assay (Rvb meropenem MIC in absence of plasma= 4 ug/ml); type: functional; conditions: ATCC BAA-1605, 6 h; procedure, shortened: as §4
Acinetobacter baumannii [20] = assay: Antibacterial activity against Acinetobacter baumannii ATCC BAA-1605 assessed as meropenem MIC at 25 uM after 6 hrs in presence of 10% bovine plasma by time kill assay (Rvb meropenem MIC in absence of plasma= 2 ug/ml); type: functional; conditions: ATCC BAA-1605, 6 h; procedure, shortened: as §4
Acinetobacter baumannii [21] = assay: Antibacterial activity against Acinetobacter baumannii ATCC BAA-1605 assessed as meropenem MIC at 30 uM after 6 hrs in presence of 10% bovine plasma by time kill assay (Rvb meropenem MIC in absence of plasma= 0.5 ug/ml); type: functional; conditions: ATCC BAA-1605, 6 h; procedure, shortened: as §4

MIC (Acinetobacter baumannii [1]): 50 µM
MIC (Pseudomonas aeruginosa [3]): > 200 µM
Structure (SMILES): Cl.Nc1nc(-c2ccc(NC(=O)c3cc(Cl)cc(Cl)c3)cc2)c[nH]1
fold change (FC) (Acinetobacter baumannii [2]): 8
fold change (FC) (Pseudomonas aeruginosa [4]): 8
fold change (FC) (Pseudomonas aeruginosa [5]): 16
fold change (FC) (Acinetobacter baumannii [6]): 8
fold change (FC) (Acinetobacter baumannii [7]): 4
fold change (FC) (Acinetobacter baumannii [8]): 4
fold change (FC) (Acinetobacter baumannii [9]): 2.53
fold change (FC) (Pseudomonas aeruginosa [10]): 3.2
fold change (FC) (Pseudomonas aeruginosa [11]): 3.2
fold change (FC) (Pseudomonas aeruginosa [12]): 2.49
fractional inhibitory concentration index (FICI) (Acinetobacter baumannii [13]): 0.375
MIC (Acinetobacter baumannii [14]): 50 µM
MIC (Acinetobacter baumannii [15]): 200 µM
Activity [16]: Non-toxic
CC50 [17]: 387 µM
MIC (Acinetobacter baumannii [18]): 32 µg/mL
MIC (Acinetobacter baumannii [19]): 16 µg/mL
MIC (Acinetobacter baumannii [20]): 8 µg/mL
MIC (Acinetobacter baumannii [21]): 0.5 µg/mL
